According to ChEMBL document CHEMBL4732224, “Structure activity refinement of phenylsulfonyl piperazines as antimalarials that block erythrocytic invasion” (Eur J Med Chem, 2021):

Legend:
[1] = tested on: Plasmodium falciparum; assay: Antimalarial activity against Plasmodium falciparum 3D7 incubated for 72 hrs by LDH assay; format: functional, organism-based; conditions: 3D7, 72 h
In short: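 Asexual blood-stage P. falciparum 3D7 parasites were cultured with compound for 72 h, and viability was read by lactate dehydrogenase (LDH) activity.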

[2] = tested on: HepG2; assay: Cytotoxicity against human HePG2 cells assessed as growth inhibition after 48 hrs by Cell Titer-Glo assay; format: cell-based; conditions: HepG2, 48 h
[3] = tested on: Plasmodium knowlesi; assay: Antimalarial activity against asexual blood stage of Plasmodium knowlesi YHI assessed as reduction in cell viability after 48 hrs by EtBr staining based flow cytometric analysis; format: functional, organism-based
[4] = tested on: Plasmodium falciparum; assay: Antimalarial activity against asexual blood stage of Plasmodium falciparum 3D7 assessed as reduction in cell viability after 72 hrs by EtBr staining based flow cytometric analysis; format: functional, organism-based; conditions: 3D7, 72 h
[5] = tested on: Plasmodium falciparum; assay: Antimalarial activity against asexual blood stage of Mefloquine-resistant Plasmodium falciparum W2mef assessed as reduction in cell viability after 72 hrs by EtBr staining based flow cytometric analysis; format: functional, organism-based
[6] = tested on: Plasmodium falciparum; assay: Antimalarial activity against asexual blood stage of chloroquine-resistant Plasmodium falciparum Dd2 assessed as reduction in cell viability after 72 hrs by EtBr staining based flow cytometric analysis; format: functional, organism-based; conditions: Dd2, 72 h
[7] = tested on: Plasmodium falciparum; assay: Antimalarial activity against asexual blood stage of chloroquine-resistant Plasmodium falciparum 7G8 assessed as reduction in cell viability after 72 hrs by EtBr staining based flow cytometric analysis; format: functional, organism-based; conditions: 7G8, 72 h
[8] = tested on: Plasmodium falciparum; assay: Antimalarial activity against asexual blood stage of artemisinin-resistant Plasmodium falciparum Cam3.12539T cambodian isolate assessed as reduction in cell viability after 72 hrs by EtBr staining based flow cytometric analysis; format: functional, organism-based; conditions: Cam3.12539T cambodian isolat
[9] = tested on: Plasmodium falciparum; assay: Antimalarial activity against Plasmodium falciparum NF54 early stage (1 to 3) expressing Pfs16-LUC-GFP assessed as growth inhibition by high content imaging assay; format: functional, organism-based
[10] = tested on: Plasmodium falciparum; assay: Antimalarial activity against Plasmodium falciparum NF54 late stage ([…]) expressing Pfs16-LUC-GFP assessed as growth inhibition by high content imaging assay; format: functional, organism-based
[11] = tested on: Plasmodium falciparum; assay: Antimalarial activity against Plasmodium falciparum NF54 late stage ([…]) expressing Pfs16-LUC-GFP assessed as growth inhibition at 20 uM by high content imaging assay relative to control; format: functional; conditions: read-out: GI
[12] = Intrinsic clearance in mouse liver microsomes at 1 uM in presence of NADPH measured up to 60 mins by LC-MS analysis; format: ADME, Microsome; conditions: read-out: CLH

Compound | EC50 [1] | EC50 [2] | further results
CC(C(=O)N1C[C@H]2CCC[C@H]2C1)N1CCN(S(=O)(=O)c2ccc(C(C)(C)C)cc2)CC1 (stereo partly specified) | 0.81 µM | > 40 µM | –
CC(C(=O)N1CCc2ccccc21)N1CCN(S(=O)(=O)c2ccc(C(C)(C)C)cc2)CC1 (stereo unspecified) | 0.93 µM | > 40 µM | –
CC(C(=O)N1CCCC1)N1C[C@@H]2CN(S(=O)(=O)c3ccc(C(C)(C)C)cc3)C[C@@H]2C1 (stereo partly specified) | 4.3 µM | > 40 µM | –
CCC(C)c1ccc(S(=O)(=O)N2CCN(C(C)C(=O)N3CCCC3)CC2)cc1 (stereo unspecified) | 9.1 µM | > 40 µM | –
Cc1ccc(S(=O)(=O)N2CCN(C(C)C(=O)N3CCCC3)CC2)cc1 (stereo unspecified) | > 10 µM | – | –
CC(C(=O)N1CCc2ccccc2C1C)N1CCN(S(=O)(=O)c2ccc(C(C)(C)C)cc2)CC1 (stereo unspecified) | 1.2 µM | 28 µM | –
CC(C(=O)N1CCCCC1)N1CCN(S(=O)(=O)c2ccc(C(C)(C)C)cc2)CC1 (stereo unspecified) | 0.5 µM | > 40 µM | –
CC(C)(C)c1ccc(S(=O)(=O)N2CCN(C(Cc3ccccc3)C(=O)N3CCCC3)CC2)cc1 (stereo unspecified) | > 10 µM | – | –
CC(C(=O)N1CCCC1)N1CCN(S(=O)(=O)c2ccc(C(F)(F)F)cc2)CC1 (stereo unspecified) | > 10 µM | – | –
CC(C(=O)N1CCCc2ccccc21)N1CCN(S(=O)(=O)c2ccc(C(C)(C)C)cc2)CC1 (stereo unspecified) | 1.9 µM | > 40 µM | –
CCN(CC)CCCC(C)Nc1ccnc2cc(Cl)ccc12 (stereo unspecified) [CHLOROQUINE] | 21 µM | – | EC50 [3]: 0.01 µM; EC50 [4]: 0.004 µM; EC50 [5]: 0.25 µM; EC50 [6]: 0.58 µM; EC50 [7]: 0.32 µM; EC50 [8]: 0.56 µM; EC50 [9]: 0.097 µM; EC50 [10]: > 10 µM; inhibition of growth at 20 µM [11]: 99%
CC(C(=O)N1CCCC1)N1[C@@H]2CC[C@H]1CN(S(=O)(=O)c1ccc(C(C)(C)C)cc1)C2 (stereo partly specified) | 0.92 µM | > 40 µM | microsomal CLint at 1 µM [12]: 473 µL/min/mg
COc1ccc2nc3cc(Cl)ccc3c(Nc3cc(CN4CCCC4)c(O)c(CN4CCCC4)c3)c2n1 [PYRONARIDINE] | – | – | EC50 [9]: 0.053 µM; EC50 [10]: 1.24 µM
CC(C(=O)N1CCCC1)C1CCN(S(=O)(=O)c2ccc(C(C)(C)C)cc2)CC1 (stereo unspecified) | > 10 µM | > 40 µM | microsomal CLint at 1 µM [12]: 532 µL/min/mg
CCNC(=O)C(C)N1CCN(S(=O)(=O)c2ccc(C(C)(C)C)cc2)CC1 (stereo unspecified) | > 10 µM | – | –
COc1ccc(S(=O)(=O)N2CCN(C(C)C(=O)N3CCCC3)CC2)cc1 (stereo unspecified) | > 10 µM | – | –
CC(C(=O)N1CCCC1)N1CCN(S(=O)(=O)c2ccc(CC(F)(F)F)cc2)CC1 (stereo unspecified) | > 10 µM | – | –

Compound | EC50 [1] | EC50 [2] | further results
CC(C(=O)N1CCN(C)CC1)N1CCN(S(=O)(=O)c2ccc(C(C)(C)C)cc2)CC1 (stereo unspecified) | 6.1 µM | > 40 µM | –
CC(C(=O)N1CCCC1)N1CCN(S(=O)(=O)c2ccc(S(F)(F)(F)(F)F)cc2)CC1 (stereo unspecified) | > 10 µM | – | –
C[C@H](C(=O)N1CCCC1)N1CCN(S(=O)(=O)c2ccc(C(C)(C)C)cc2)CC1 | > 11 µM | > 40 µM | –
C[C@H](C(=O)N1CCCCC1)N1CCN(S(=O)(=O)c2ccc(C(C)(C)C)cc2)CC1 | 6.9 µM | > 40 µM | –
CC(C(=O)N1CCCC1)N1CCN(S(=O)(=O)c2ccc(C(C)(C)C)cc2)C(C)(C)C1 (stereo unspecified) | 1.6 µM | > 40 µM | –
CC(C(=O)N1CCNCC1)N1CCN(S(=O)(=O)c2ccc(C(C)(C)C)cc2)CC1 (stereo unspecified) | > 10 µM | – | –
CCC1(CC)c2ccccc2CCN1C(=O)C(C)N1CCN(S(=O)(=O)c2ccc(C(C)(C)C)cc2)CC1 (stereo unspecified) | 1.2 µM | > 40 µM | –
CC(C(=O)N1C2CCCC1CC2)N1CCN(S(=O)(=O)c2ccc(C(C)(C)C)cc2)CC1 (stereo unspecified) | 0.92 µM | > 40 µM | –
CC(C(=O)N1CCCC1)N1CCN(S(=O)(=O)c2ccc([Si](C)(C)C)cc2)CC1 (stereo unspecified) | 1.3 µM | > 40 µM | –
CC(C(=O)N1CCCC1)N1CCN(S(=O)(=O)c2ccc(-c3ccccc3)cc2)CC1 (stereo unspecified) | > 10 µM | – | –
CC(C(=O)N1CCC(F)(F)CC1)N1CCN(S(=O)(=O)c2ccc(C(C)(C)C)cc2)CC1 (stereo unspecified) | 0.38 µM | > 40 µM | –
CC(C(=O)N1CCCC1)N1CCN(S(=O)(=O)c2ccc(C(C)(C)C)cc2)[C@@H](C)C1 (stereo partly specified) | 1.9 µM | > 40 µM | –
CC(C(=O)N1CCCC1)N1CCN(S(=O)(=O)c2ccc(C3CC3)cc2)CC1 (stereo unspecified) | > 10 µM | – | –
CC(C(=O)N1CCCC1)N1CCN(S(=O)(=O)c2ccc(C3(C(F)(F)F)CC3)cc2)CC1 (stereo unspecified) | > 10 µM | – | –
CC(C(=O)N1CCCC1)N1CCN(S(=O)(=O)c2ccc(C(C)(C)CO)cc2)CC1 (stereo unspecified) | > 10 µM | > 40 µM | –
CC(C(=O)N1CCCC1)N1CCN(S(=O)(=O)c2ccc(C(C)(C)C)cc2)CC1=O (stereo unspecified) | > 10 µM | – | –
CCN(CC)C(=O)C(C)N1CCN(S(=O)(=O)c2ccc(C(C)(C)C)cc2)CC1 (stereo unspecified) | 1.8 µM | > 40 µM | –
